Half-life, Kd and IC50 data for 90 compounds are collected here from ChEMBL document CHEMBL1138344, “Nuclear magnetic resonance fragment-based identification of novel FKBP12 inhibitors” (J Med Chem, 2007).

The half-life is the time in which the quantity being followed falls by half. High values mean slow loss, low ones fast loss. One may read the pKd as the Kd on a negative log10 scale, so that one unit is a factor of ten. A higher pKd goes with a low Kd. Broadly, the pIC50 is the IC50 on a negative log10 scale, so that one unit is a factor of ten.

The structures appear in SMILES notation. pIC50, pKd: −log10 of the molar value.

Chain of Peptidyl-prolyl cis-trans isomerase FKBP1A (P62942 whole entry): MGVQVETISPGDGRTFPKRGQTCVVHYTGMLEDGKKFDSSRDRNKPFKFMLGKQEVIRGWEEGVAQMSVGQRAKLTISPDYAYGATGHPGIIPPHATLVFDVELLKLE

Tested on in one series: not listed separately
The series is described as follows: Metabolic stability in human liver microsomes. Format: ADME, Microsome. A digest of the protocol: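 Pooled human liver microsomes with an NADPH-generating system (DETAPAC, NADP+, glucose-6-phosphate, G6P dehydrogenase) in 50 mM potassium phosphate pH 7.4. Started by adding compound from a 5 mM stock (FK506 stock 0.5 mM). Aliquots taken at 0, 10, 25, 40 and 60 min and extracted with dichloromethane/isopropanol 3:1. Half-life determined.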
(Liver microsomes are vesicles of endoplasmic reticulum, rich in cytochrome P450 enzymes.)
`COC(=O)C1COCCN1C(=O)C(F)(F)Sc1ccc(C(C)C)cc1` (configuration not stated): the half-life came to 40 min. The same measure, in the same setting: next, `COC(=O)[C@@H]1CCCCN1C(=O)C(=O)c1cc(OC)c(OC)c(OC)c1`: 40 min; `COC(=O)C1COCCN1C(=O)CSc1ccc(C(C)C)cc1` (configuration not stated): 40 min; `COc1ccc(CCC(=O)N2CCOCC2)cc1`: 40 min. The compound `CC(C)c1ccc(SCC(=O)N2CCOCC2C(=O)O)cc1` (configuration not stated) came in with a half-life greater than 60 min. `CC(C)c1ccc(SCC(=O)N2CCOCC2C(=O)OCCCc2cccnc2)cc1` (configuration not stated) had a half-life of 40 min. On the same count and under the same terms, with `C=CC[C@@H]1/C=C(\C)C[C@H](C)C[C@H](OC)[C@H]2O[C@@](O)(C(=O)C(=O)N3CCCC[C@H]3C(=O)O[C@H](/C(C)=C/[C@@H]3CC[C@@H](O)[C@H](OC)C3)[C@H](C)[C@@H](O)CC1=O)[C@H](C)C[C@@H]2OC` [TACROLIMUS ANHYDROUS] the figure was greater than 60 min; with `CC(C)c1ccc(SCC(=O)N2CCOCC2)cc1`, 40 min.

A further series addresses Peptidyl-prolyl cis-trans isomerase FKBP1A (Homo sapiens, UniProt P62942).
Turning to `O=S(=O)(Nc1cc(Cl)cc(Cl)c1)N1CCCCC1`, the pKd is 3.81.

For `O=C(COc1ccc(F)cc1)N1CCOCC1`, the pKd was 3.24. `O=C(CSc1ccc2ccccc2c1)N1CCOCC1`: the pKd is less than 2.85.

`FC(F)(F)c1cccc(Cn2c(-c3cscn3)nc3ccccc32)c1` had a pKd of less than 2.52.

For the compound `COC(=O)C1COCCN1C(=O)CS(=O)(=O)c1ccc(C(C)C)cc1` (configuration not stated), the pKd was 3.30. Still for that read-out and setting: next, `O=C(Cn1c(-c2cscn2)nc2ccccc21)Nc1ccc(Cl)cc1`: less than 2.40; `COC(=O)C1COCCN1C(=O)C(F)(F)Sc1ccc(C(C)C)cc1` (configuration not stated): 3.72; `CC(C)c1ccccc1OCC(=O)N1CCOCC1`: less than 2.60. The same measure, in the same setting: next, `Nc1cccc(OCC(=O)N2CCOCC2)c1`: less than 2.30. The compound `Cc1ccc(Cl)cc1NS(=O)(=O)N1CCCCC1` had a pKd of less than 2.43. On the same count and under the same terms, with `CC1CN(C(=O)COc2ccccc2Cl)CC(C)O1` (configuration not stated) the figure was less than 2.30; with `Cc1ccc(NS(=O)(=O)N2CCCCC2)cc1Cl`, 3.87; with `O=C(CSc1cccc2cccnc12)N1CCOCC1`, less than 2.85. In turn, `CC(C)c1ccc(OCC(=O)N2CCOCC2)cc1` showed a pKd of 4.00. Turning to `Cc1cc(OCC(=O)N2CCOCC2)ccc1NC(=O)OCc1ccccc1`, the pKd was less than 2.82.

`Cc1ccc(NS(=O)(=O)N2CCCCC2)c(C)c1` had a pKd of 3.54. Still for that read-out and setting: with `c1ccc2[nH]c(-c3cscn3)nc2c1` [THIABENDAZOLE] the figure was 4.22; with `Cc1ccc(NS(=O)(=O)c2ccc(OCC(=O)N3CCOCC3)cc2)cc1`, less than 3.00; with `Clc1cccc(Cl)c1Cn1c(-c2cscn2)nc2ccccc21`, less than 2.40.

In turn, `Brc1ccccc1Cn1c(-c2cscn2)nc2ccccc21` gave a pKd of less than 2.52. Still for that read-out and setting: with `c1ccc2c(c1)nc(-c1cscn1)n2Cc1ccc(-c2nnn[nH]2)cc1` the figure was less than 2.52.

As to `N#Cc1ccccc1Cn1c(-c2cscn2)nc2ccccc21`, the negative-log Kd (pKd) is less than 2.40. With `CSc1ccccc1NC(=O)Cn1c(-c2cscn2)nc2ccccc21`, the pKd is less than 2.40. On the same count and under the same terms, with `CC(C)c1ccc(CCC(=O)N2CCOCC2)cc1` the figure was 5.64.

As for `O=[N+]([O-])c1ccc(NS(=O)(=O)N2CCCCC2)cc1`, the pKd was 3.78. Still for that read-out and setting: next, `CCOc1ccc(OCC(=O)N2CCOCC2)cc1`: 3.24. The same measure, in the same setting: next, `O=C(CSc1ccccc1)N1CCOCC1`: 4.82; `Cc1ccc(OCC(=O)N2CCOCC2)cc1C`: 3.64. Compound `COC(=O)[C@@H]1CCCCN1C(=O)C(=O)c1cc(OC)c(OC)c(OC)c1` had a pKd of 5.52. `Nc1nc(-c2nc3ccccc3[nH]2)cs1` gave a pKd of 4.01. `Cc1cc(OCC(=O)N2CC(C)OC(C)C2)cc(C)c1Cl` (configuration not stated) gave a pKd of less than 2.30. On the same count and under the same terms, next, `Cc1ccc(C(C)C)c(OCCNC(=O)c2ccccc2OCC(=O)N2CCOCC2)c1`: less than 2.60. On the same count and under the same terms, with `Cc1nnc(SCC2=NOCC2)n1-c1ccccc1` the figure was 4.41; with `CC(C)c1ccc(SCC(=O)O)cc1`, less than 2.40; with `O=C(O)c1ccccc1SCC(=O)N1CCOCC1`, less than 2.43. Still for that read-out and setting: next, `O=C(Nc1ccc(OCC(=O)N2CCOCC2)cc1)c1ccccc1Cl`: less than 2.60. Take `Cc1cc(C)c(OCC(=O)N2CCOCC2)c(C)c1`: the pKd was less than 2.82. Compound `Cc1cc(N)cc(C)c1OCC(=O)N1CCOCC1` had a pKd of less than 2.62. On to `CCOc1ccc(NS(=O)(=O)N2CCCCC2)cc1`, for which the pKd was less than 2.91. Consider `O=C(COc1ccc(Cl)cc1Cl)N1CCOCC1`, for which the pKd was less than 2.99. Still for that read-out and setting: with `O=C(COc1cc(Cl)c(Cl)cc1Cl)N1CCOCC1` the figure was 3.35; with `Cc1cc(S(=O)(=O)Nc2cccc(C(F)(F)F)c2)ccc1OCC(=O)N1CCOCC1`, 3.24; with `COc1ccc(OCC(=O)N2CCOCC2)cc1`, 3.45. On the same count and under the same terms, with `Cc1ccc(-c2ccc(OCC(=O)N3CCOCC3)cc2)cc1` the figure was 3.12.

In the case of `CC1CN(C(=O)CSc2ccccc2)CC(C)O1` (configuration not stated), the pKd was 3.14. `Cc1ccc(SCC(=O)N2CC(C)OC(C)C2)cc1` (configuration not stated) gave a pKd of less than 2.40.

With `Cc1cc(S(=O)(=O)N2CCCC2)ccc1OCC(=O)N1CCOCC1`, the negative logarithm of the Kd (pKd) is 3.24. On the same count and under the same terms, with `O=C(Nc1cccc(Cl)c1Cl)c1ccccc1OCC(=O)N1CCOCC1` the figure was less than 2.30; with `Cc1cc(C)c(C)c(OCC(=O)N2CCOCC2)c1`, less than 3.00.

Compound `Cc1ccc(OCC(=O)N2CCOCC2)c(C)c1` gave a pKd of less than 3.00. Same read-out and setting: next, `COc1ccc(CCC(=O)N2CCOCC2)cc1`: 3.69; `O=C(COc1ccc(S(=O)(=O)NC2CCCC2)cc1)N1CCOCC1`: 3.12. On the same count and under the same terms, with `Cc1ccc2cccc(SCC(=O)N3CCOCC3)c2n1` the figure was less than 2.85; with `Cc1ccc(S(=O)(=O)CC(=O)N2CCOCC2)cc1`, less than 2.30; with `O=C(Nc1ccc(OCC(=O)N2CCOCC2)cc1)c1ccccc1F`, less than 2.82. `O=S(=O)(Nc1ccc(F)cc1)N1CCCCC1` gave a pKd of 3.50.

Compound `CC(C)c1ccc(SCC(=O)N2CCOCC2C(=O)O)cc1` (configuration not stated) showed a pKd of 3.37. `CC(=O)c1cccc(NS(=O)(=O)N2CCCCC2)c1` showed a negative-log Kd (pKd) of 3.26.

For `Fc1ccc(Cn2c(-c3cscn3)nc3ccccc32)c(Cl)c1`, the pKd was less than 2.40. Still for that read-out and setting: with `Cc1ccc(OCC(=O)N2CC(C)OC(C)C2)cc1C` (configuration not stated) the figure was less than 2.30.

Take `CC(C)c1ccc(SCC(=O)N2CCOCC2C(=O)OCCCc2cccnc2)cc1` (configuration not stated): the negative-log Kd (pKd) was 5.25. The same measure, in the same setting: next, `O=C(COc1ccc2c(c1)OCO2)N1CCOCC1`: 3.24; `O=C(CSc1ccc(Cl)cc1)N1CCOCC1`: 4.82. Still for that read-out and setting: with `Cc1ccc(NS(=O)(=O)N2CCCCC2)cc1` the figure was 3.54; with `O=S(=O)(Nc1ccc2c(c1)oc1ccccc12)N1CCCCC1`, less than 2.43.

`O=C(COc1ccccc1F)N1CCOCC1` showed a pKd of 3.45. On to `Cc1ccc(SCC(=O)N2CCOCC2)cc1`, for which the pKd was 4.82. Same read-out and setting: next, `O=C(COc1cccc(Cl)c1)N1CCOCC1`: 3.12; `Cc1cc(OCC(=O)N2CCOCC2)cc(C(C)C)c1Cl`: 3.24. In the case of `Cc1cc(OCC(=O)N2CCOCC2)ccc1C(C)C`, the pKd was 3.73. With `COc1cc(CNCc2cccs2)ccc1OCC(=O)N1CCOCC1`, the pKd was less than 2.30. Same read-out and setting: with `CC(C)c1ccc(S(=O)(=O)CC(=O)N2CCOCC2C(=O)OCCCc2ccc[n+]([O-])c2)cc1` (configuration not stated) the figure was 2.89.

The compound `COc1cc2c(cc1NS(=O)(=O)N1CCCCC1)oc1ccccc12` gave a pKd of less than 2.43. Same read-out and setting: with `CC(C)c1ccc(SC(F)(F)C(=O)N2CCOCC2)cc1` the figure was 5.55; with `CCc1ccc(OCC(=O)N2CCOCC2)cc1`, 3.91; with `CCCCNS(=O)(=O)c1ccc(OCC(=O)N2CCOCC2)cc1`, 3.12.

The compound `c1ccc2c(c1)nc(-c1cscn1)n2CCCc1nnn[nH]1` gave a pKd of less than 2.82. On the same count and under the same terms, with `CCc1ccccc1OCC(=O)N1CCOCC1` the figure was less than 2.82; with `Cc1cc(Cl)ccc1OCC(=O)N1CCOCC1`, less than 3.00.

`O=C(COc1ccccc1)N1CCOCC1` gave a pKd of less than 2.99.

With `O=C(O)c1cc(C(F)(F)F)ccc1SCC(=O)N1CCOCC1`, the pKd was 3.34. On the same count and under the same terms, with `O=S(=O)(Nc1ccc(Br)cc1)N1CCCCC1` the figure was 3.52; with `Cc1cc(C)cc(NS(=O)(=O)N2CCCCC2)c1`, less than 2.73. Same read-out and setting: next, `CC(C)NS(=O)(=O)c1ccc(OCC(=O)N2CCOCC2)cc1`: less than 3.00; `O=C(Cn1c(-c2cscn2)nc2ccccc21)Nc1ccccc1F`: less than 2.40. `Cc1cc(OCC(=O)N2CCOCC2)cc(C)c1Cl` gave a pKd of 3.64. In the case of `O=C(Nc1ccc(OCC(=O)N2CCOCC2)cc1)c1cccnc1`, the pKd is less than 2.30.

Molecular target in a further series: not listed separately
Put plainly: Inhibition of testosterone 6-hydroxylase. On the set-up: species or system Homo sapiens. The procedure, abridged: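 Pooled human liver microsomes with an NADPH-generating system (DETAPAC, NADP+, glucose-6-phosphate, G6P dehydrogenase) in 50 mM potassium phosphate pH 7.4. Compound added, then testosterone substrate; 10 min shaking at 37 °C, stopped with cold ethyl acetate. Read-out is 6-hydroxytestosterone formation. IC50 estimated, or determined in detail for some compounds.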
The compound `CC(C)c1ccc(SCC(=O)N2CCOCC2C(=O)OCCCc2cccnc2)cc1` (configuration not stated) had a pIC50 of 6.09. The same measure, in the same setting: next, `C=CC[C@@H]1/C=C(\C)C[C@H](C)C[C@H](OC)[C@H]2O[C@@](O)(C(=O)C(=O)N3CCCC[C@H]3C(=O)O[C@H](/C(C)=C/[C@@H]3CC[C@@H](O)[C@H](OC)C3)[C@H](C)[C@@H](O)CC1=O)[C@H](C)C[C@@H]2OC` [TACROLIMUS ANHYDROUS]: 5.65.
